Measured values reported in ChEMBL document CHEMBL2331279, “Rational design and synthesis of 4-substituted 2-pyridin-2-ylamides with inhibitory effects on SH2 domain-containing inositol 5'-phosphatase 2 (SHIP2)” (Eur J Med Chem, 2013).
The source made the active and inactive calls. The rule behind the calls is not given here.

How the values were obtained:
[1] = target: T1, Phosphatidylinositol 3,4,5-trisphosphate 5-phosphatase 2 (Rattus norvegicus) (UniProt Q9WVR3); test: Inhibition of SHIP2 in TNF alpha-treated Sprague-Dawley rat cortical neuron assessed as potentiation of insulin-stimulated Akt phosphorylation at Thr308 at 10 uM treated for 15 mins after TNF alpha challenge for 3 days and prior to insulin stimulation measured after 5 mins by Western blot analysis relative to untreated control
T1 sequence (whole entry): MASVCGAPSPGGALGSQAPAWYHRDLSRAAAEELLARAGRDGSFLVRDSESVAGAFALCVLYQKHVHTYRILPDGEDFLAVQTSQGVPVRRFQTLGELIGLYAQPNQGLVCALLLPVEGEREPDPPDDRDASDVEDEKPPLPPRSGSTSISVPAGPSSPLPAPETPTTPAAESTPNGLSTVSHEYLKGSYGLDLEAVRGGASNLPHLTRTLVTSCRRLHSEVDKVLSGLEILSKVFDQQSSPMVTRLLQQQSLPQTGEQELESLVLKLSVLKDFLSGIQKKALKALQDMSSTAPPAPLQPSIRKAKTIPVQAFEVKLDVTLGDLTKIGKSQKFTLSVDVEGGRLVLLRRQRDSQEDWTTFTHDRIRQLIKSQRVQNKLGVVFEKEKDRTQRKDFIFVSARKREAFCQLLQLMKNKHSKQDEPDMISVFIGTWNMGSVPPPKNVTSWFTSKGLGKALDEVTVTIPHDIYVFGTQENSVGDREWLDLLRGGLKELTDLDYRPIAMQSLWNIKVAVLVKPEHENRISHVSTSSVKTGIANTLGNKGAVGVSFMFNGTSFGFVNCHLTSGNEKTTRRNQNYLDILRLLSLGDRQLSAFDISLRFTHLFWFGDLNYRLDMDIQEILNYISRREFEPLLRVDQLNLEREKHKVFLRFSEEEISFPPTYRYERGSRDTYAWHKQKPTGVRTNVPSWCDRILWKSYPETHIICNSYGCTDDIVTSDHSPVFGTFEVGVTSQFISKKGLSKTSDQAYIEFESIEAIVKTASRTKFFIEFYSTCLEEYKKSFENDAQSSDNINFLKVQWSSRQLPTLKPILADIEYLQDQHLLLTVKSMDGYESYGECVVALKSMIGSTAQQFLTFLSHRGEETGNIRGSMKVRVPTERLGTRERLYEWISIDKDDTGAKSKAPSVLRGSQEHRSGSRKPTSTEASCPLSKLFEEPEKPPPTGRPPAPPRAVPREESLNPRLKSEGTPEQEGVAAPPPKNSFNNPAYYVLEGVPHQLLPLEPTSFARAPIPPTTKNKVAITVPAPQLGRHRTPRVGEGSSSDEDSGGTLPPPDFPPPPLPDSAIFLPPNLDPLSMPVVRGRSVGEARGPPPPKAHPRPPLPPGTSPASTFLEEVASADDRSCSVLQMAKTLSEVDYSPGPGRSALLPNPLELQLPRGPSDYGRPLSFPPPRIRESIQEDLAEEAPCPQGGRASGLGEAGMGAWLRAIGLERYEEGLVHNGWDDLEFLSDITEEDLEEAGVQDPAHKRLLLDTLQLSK

[2] = test system: Mus musculus; test: Toxicity in db/db mouse assessed as body weight at 300 mg/kg, po bid for 12 to 13 days measured on day 10 (reference value: 39.2 +/-0.6 gms); assay type: organism-based; design: dose 300 mg/kg, route oral; settings: in vivo
[3] = target: T2, Phosphatidylinositol 3,4,5-trisphosphate 5-phosphatase 2 (Mus musculus) (UniProt Q6P549); test: Inhibition of SHIP2 in mouse 3T3L1 cells assessed as reduction of TNF-alpha induced decrease in insulin-stimulated Akt phosphorylation at Thr308 at 10 uM treated for 15 mins after TNF alpha challenge for 16 hrs and prior to insulin stimulation measured after 2 hrs by Western blot analysis; assay type: cell-based; settings: 3T3-L1
T2 sequence (whole entry): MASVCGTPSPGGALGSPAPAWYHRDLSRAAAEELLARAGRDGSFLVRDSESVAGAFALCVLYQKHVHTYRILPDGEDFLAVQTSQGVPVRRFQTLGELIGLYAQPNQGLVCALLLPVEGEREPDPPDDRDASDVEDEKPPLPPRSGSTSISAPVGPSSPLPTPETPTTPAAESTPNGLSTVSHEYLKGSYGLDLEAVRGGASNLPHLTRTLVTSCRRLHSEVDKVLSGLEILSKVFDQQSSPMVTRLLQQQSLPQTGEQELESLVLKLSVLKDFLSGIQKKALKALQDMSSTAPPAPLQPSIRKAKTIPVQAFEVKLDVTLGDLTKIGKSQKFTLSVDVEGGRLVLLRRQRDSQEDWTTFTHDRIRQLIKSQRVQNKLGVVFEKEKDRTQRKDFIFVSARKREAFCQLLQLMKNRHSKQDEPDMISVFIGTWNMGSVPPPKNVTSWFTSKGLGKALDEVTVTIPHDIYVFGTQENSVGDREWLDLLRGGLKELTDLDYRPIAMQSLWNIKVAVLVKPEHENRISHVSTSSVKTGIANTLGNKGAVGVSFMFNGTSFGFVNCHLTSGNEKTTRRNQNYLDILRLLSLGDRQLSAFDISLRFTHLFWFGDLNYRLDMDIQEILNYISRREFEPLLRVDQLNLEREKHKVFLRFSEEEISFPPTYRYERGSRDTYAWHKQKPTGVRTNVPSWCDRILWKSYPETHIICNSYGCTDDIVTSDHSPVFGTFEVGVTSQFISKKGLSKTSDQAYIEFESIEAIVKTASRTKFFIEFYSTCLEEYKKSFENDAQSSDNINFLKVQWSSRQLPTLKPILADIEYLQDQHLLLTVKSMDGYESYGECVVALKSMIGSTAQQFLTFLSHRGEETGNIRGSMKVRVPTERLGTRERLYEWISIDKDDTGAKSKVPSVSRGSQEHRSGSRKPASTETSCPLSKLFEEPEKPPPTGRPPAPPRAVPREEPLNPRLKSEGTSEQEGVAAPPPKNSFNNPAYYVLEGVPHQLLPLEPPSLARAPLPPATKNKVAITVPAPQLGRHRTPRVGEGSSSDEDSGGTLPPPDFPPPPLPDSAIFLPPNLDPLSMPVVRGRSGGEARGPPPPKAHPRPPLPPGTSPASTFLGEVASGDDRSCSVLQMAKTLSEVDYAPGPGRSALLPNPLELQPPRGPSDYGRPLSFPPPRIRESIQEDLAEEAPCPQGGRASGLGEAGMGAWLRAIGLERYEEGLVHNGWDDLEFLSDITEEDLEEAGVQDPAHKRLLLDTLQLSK
Summary of the method: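 3T3-L1 fibroblasts differentiated into adipocytes, then serum-starved 16 h with TNFα 20 ng/mL. Treated with compound 10 µM or 0.1% DMSO for 15 min, then stimulated with 17 nM insulin at 37 °C for 2 h. Cells lysed on ice at pH 7.5 and Thr308 phospho-Akt measured by western blot. Results given as fold change versus TNFα+insulin control. Mean ± SE.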

[4] = test system: Mus musculus; test: Antidiabetic activity in db/db mouse assessed as serum insulin level at 300 mg/kg, po bid for 12 to 13 days measured on day 12 to 13 (reference value: 7.30 +/-1.10 ng/ml); assay type: functional
[5] = test system: Mus musculus; test: Antidiabetic activity in db/db mouse assessed as decrease in HOMA-R index of insulin resistance at 300 mg/kg, po bid for 12 to 13 days; assay type: functional, organism-based; design: dose 300 mg/kg

fold change (FC) [1]	inhibition [3]	SMILES	Activity [2] [g]	Activity [4] [ng/mL]	inhibition [5]
2.2	Active	O=C(Cc1c(F)cccc1F)Nc1cc(OCc2ccc(Cl)cc2)ccn1	39.4	6.86	Active
1.5		C[C@H](NC(=O)c1sccc1OCc1ccc(Cl)cc1)c1ccccc1	40.1	9.95	Active
